In PMC7498158 (Journal of Medicinal Chemistry, 2020):

Columns and labels:
Type in all cases: biochemical
[1] = molecular target: T1, PLAAT2 (Homo sapiens, UniProt Q9NWW9)
T1 sequence (Q9NWW9 1-162): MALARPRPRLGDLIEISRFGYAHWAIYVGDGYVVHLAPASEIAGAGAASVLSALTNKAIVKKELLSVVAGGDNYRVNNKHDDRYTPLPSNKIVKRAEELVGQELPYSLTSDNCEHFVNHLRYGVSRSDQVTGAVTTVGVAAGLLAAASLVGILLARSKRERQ
In short: (§1)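 Human PLAAT cDNA (C-terminal FLAG, pcDNA3.1) was PEI-transfected into HEK293T; cytosol came from a 100,000g spin. Cytosol was preincubated with test compound (30 min, rt), then MB064 (20 min, rt). Conditions: PLAAT2 0.25 μg/μL, 250 nM; PLAAT3 0.5 μg/μL, 250 nM; PLAAT4/5 1 μg/μL, 500 nM. In-gel fluorescence was normalized to Coomassie, in triplicate. Single-concentration screen or IC50 from dose–response curves.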

[2] = molecular target: T2, PLAAT4 (Homo sapiens, UniProt Q9UL19)
T2 sequence (Q9UL19 1-164): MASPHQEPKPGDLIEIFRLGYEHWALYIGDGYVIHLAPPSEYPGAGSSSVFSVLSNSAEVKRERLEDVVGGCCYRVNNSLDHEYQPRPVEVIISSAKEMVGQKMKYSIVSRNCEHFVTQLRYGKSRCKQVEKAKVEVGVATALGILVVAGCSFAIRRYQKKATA
In short: as §1

[3] = molecular target: hNAPE-PLD (Homo sapiens, UniProt Q6IQ20); test: NAPE-PLD surrogate substrate; details: 10 μM
Sequence of hNAPE-PLD (Q6IQ20 whole entry): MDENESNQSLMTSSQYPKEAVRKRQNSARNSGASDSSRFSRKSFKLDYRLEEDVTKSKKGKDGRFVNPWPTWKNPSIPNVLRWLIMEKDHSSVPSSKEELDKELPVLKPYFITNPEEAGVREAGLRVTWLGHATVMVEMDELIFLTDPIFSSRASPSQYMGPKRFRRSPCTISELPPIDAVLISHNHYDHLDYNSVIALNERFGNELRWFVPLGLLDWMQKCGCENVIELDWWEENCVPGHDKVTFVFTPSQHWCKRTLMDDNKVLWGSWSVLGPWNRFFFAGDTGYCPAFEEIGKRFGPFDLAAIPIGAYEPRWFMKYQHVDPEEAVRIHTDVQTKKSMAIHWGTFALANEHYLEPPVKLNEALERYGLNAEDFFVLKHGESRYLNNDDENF

[4] = molecular target: T3, hPLA2G4E (Homo sapiens, UniProt Q3MJ16); test: gel-based ABPP with FP-TAMRA, hPLA2G4E-overexpressing membrane lysate; details: 10 μM
T3 sequence (Q3MJ16 1-868): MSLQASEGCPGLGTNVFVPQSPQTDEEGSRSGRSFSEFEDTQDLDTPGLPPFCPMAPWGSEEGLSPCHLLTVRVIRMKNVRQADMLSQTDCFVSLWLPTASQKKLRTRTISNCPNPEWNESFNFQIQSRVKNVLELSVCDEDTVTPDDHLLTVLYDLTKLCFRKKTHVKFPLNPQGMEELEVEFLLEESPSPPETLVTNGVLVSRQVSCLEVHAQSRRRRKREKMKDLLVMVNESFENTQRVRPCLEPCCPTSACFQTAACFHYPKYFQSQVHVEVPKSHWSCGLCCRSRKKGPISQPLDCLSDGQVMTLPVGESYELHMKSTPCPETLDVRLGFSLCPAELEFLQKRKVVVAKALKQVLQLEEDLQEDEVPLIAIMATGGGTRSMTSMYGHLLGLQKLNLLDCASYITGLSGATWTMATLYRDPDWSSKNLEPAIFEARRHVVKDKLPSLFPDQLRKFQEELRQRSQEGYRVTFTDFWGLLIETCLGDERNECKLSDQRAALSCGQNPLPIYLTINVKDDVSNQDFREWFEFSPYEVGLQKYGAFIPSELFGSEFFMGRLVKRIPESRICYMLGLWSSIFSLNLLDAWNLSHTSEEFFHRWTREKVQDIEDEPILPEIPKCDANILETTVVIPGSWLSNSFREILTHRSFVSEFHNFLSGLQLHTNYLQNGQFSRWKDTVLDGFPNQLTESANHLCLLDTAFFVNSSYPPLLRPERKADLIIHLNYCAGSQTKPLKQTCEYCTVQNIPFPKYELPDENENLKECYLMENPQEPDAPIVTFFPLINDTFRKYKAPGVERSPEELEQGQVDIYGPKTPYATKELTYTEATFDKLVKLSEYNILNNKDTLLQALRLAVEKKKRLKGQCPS
In short: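 Membrane lysate from hPLA2G4E-overexpressing cells (1 μg/μL) was preincubated with test compound in DMSO (30 min, rt), then labeled with FP-TAMRA (50 nM, 5 min, rt). Proteins were denatured in Laemmli buffer and resolved on 8% acrylamide SDS-PAGE. In-gel fluorescence was normalized to Coomassie staining.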

[5] = molecular target: T4, mFAAH (Mus musculus, UniProt O08914); test: gel-based ABPP, mouse brain membrane proteome; details: 10 μM
T4 sequence (O08914 1-579): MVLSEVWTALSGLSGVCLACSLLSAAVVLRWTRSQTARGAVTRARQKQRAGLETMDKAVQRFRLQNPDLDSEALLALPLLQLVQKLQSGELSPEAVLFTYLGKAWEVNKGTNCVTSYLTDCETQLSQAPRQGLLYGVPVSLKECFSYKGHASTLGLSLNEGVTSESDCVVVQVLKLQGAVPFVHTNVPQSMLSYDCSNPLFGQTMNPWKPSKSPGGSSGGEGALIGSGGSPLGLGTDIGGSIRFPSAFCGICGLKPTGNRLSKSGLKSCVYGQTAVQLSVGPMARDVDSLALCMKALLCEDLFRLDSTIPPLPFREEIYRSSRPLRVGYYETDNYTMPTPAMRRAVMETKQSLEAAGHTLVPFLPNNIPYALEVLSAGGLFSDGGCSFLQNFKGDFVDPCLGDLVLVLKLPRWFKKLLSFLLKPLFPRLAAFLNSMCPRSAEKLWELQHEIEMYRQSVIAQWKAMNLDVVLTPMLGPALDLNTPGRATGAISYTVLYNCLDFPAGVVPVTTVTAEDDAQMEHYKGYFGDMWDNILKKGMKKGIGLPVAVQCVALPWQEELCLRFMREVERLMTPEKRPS
In short: (§2)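 Mouse brain was dounce-homogenized in 20 mM HEPES pH 7.2 with DTT, MgCl2 and benzonase. The membrane pellet from ultracentrifugation (100,000g, 45 min, 4 °C) was used at 2 μg/μL. It was preincubated with test compound in DMSO (30 min, rt), then labeled with MB064 (250 nM) or FP-TAMRA (500 nM) for 15 min at rt. Samples ran on 10% SDS-PAGE; fluorescence was normalized to Coomassie staining.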

[6] = molecular target: T5, mABHD6 (Mus musculus, UniProt Q8R2Y0); test: gel-based ABPP, mouse brain membrane proteome; details: 10 μM
T5 sequence (Q8R2Y0 1-336): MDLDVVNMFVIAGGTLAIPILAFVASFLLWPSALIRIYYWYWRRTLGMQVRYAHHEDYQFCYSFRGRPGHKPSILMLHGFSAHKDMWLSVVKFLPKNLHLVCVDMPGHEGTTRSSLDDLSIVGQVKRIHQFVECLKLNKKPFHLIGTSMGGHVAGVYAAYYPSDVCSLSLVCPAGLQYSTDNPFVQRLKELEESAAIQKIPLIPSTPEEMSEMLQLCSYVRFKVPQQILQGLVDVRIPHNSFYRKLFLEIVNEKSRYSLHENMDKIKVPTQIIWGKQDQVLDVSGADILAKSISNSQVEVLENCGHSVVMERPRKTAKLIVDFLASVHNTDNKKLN
In short: as §2

O=C(CCCc1ccccc1)C(=O)NCCc1ccc(Oc2ccccc2)cc1 [Compound 51, 2-Oxo-N-(4-phenoxyphenethyl)-5-phenylpentanamide]
higher potency for PLAAT2 than initial hit [1]: 10 fold | increase in activity/potency for PLAAT2 compared to 25 [1]: 10 fold | increase in activity/potency for PLAAT4 compared to 25 [2]: 10 fold | inhibition of NAPE-PLD (in words) [3]: not inhibited | inhibition of PLA2G4E (in words) [4]: not inhibited | inhibition of FAAH (in words) [5]: not inhibited | inhibition of ABHD6 (in words) [6]: not inhibited
